Holding throughout (assay type): functional
Test [1] relates to Candida albicans. As to the kind of experiment: Antimicrobial activity against azole-resistant Candida albicans isolate CA10 assessed as growth at 0.125 ug/ml co-treated with 0.004 ug/ml calcineurin signaling inhibitor tacrolimus after 48 hrs by microdilution checkboard technique relative to control. Also noted: scale not given: the % may be the effect or the level left. An outline of the steps:
(§1)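 Checkerboard microdilution in MOPS-buffered RPMI 1640 (pH 7.0, 2% dextrose). Final ranges: azole 0.125–128 μg/ml (FLC) or 0.008–8 μg/ml (ITR, VRC), tacrolimus 0.002–0.125 μg/ml; solvent 1% in single-drug wells. Inoculum 2.5 × 10^3 CFU/ml, 35°C, 48 h. Growth % = background-subtracted OD492 of each well / drug-free well. Triplicate on different days.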
For orientation: In broth dilution the organism is exposed to a series of concentrations in liquid medium.

Test [2] has as its system Candida albicans. Kind of test: Antimicrobial activity against azole-resistant Candida albicans isolate CA10 assessed as growth at 1 ug/ml cotreated with 0.002 ug/ml calcineurin signaling inhibitor tacrolimus after 48 hrs by microdilution checkerboard technique relative to control. Also noted: scale not given: the % may be the effect or the level left. In a few lines: as §1

In test [3] the test system is Candida albicans. As to the kind of experiment: Antimicrobial activity against azole-resistant Candida albicans isolate CA10 assessed as growth at 1 ug/ml after 48 hrs by microdilution checkerboard technique relative to control. In a few lines:
as §1

For test [4], the system named is Candida albicans. Kind of test: Antimicrobial activity against azole-susceptible Candida albicans isolate CA12 co-treated with calcineurin signaling inhibitor tacrolimus after 48 hrs by microdilution checkerboard technique. The conditions noted are these: isolate CA12, 48 h. In a few lines:
(§2)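 Checkerboard microdilution in MOPS-buffered RPMI 1640 (pH 7.0, 2% dextrose) with 2.5 × 10^3 CFU/ml for 48 h at 35°C. Final FK506 was 0.002–0.125 μg/ml. Azole finals were FLC 0.125–128 μg/ml, and ITR and VRC 0.008–8 μg/ml. MIC80 is an 80% OD492 decrease vs drug-free control. Interaction was scored by FICI (synergy ≤0.5, antagonism >4) and by ΔE from triplicates.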

Test [5] concerns Candida albicans. As to the kind of experiment: Antimicrobial activity against azole-resistant Candida albicans isolate CA10 assessed as growth at 2 ug/ml cotreated with 0.063 ug/ml calcineurin signaling inhibitor tacrolimus after 48 hrs by microdilution checkerboard technique relative to control. Also noted: scale not given: the % may be the effect or the level left. An outline of the steps:
as §1

The subject of test [6] is Candida albicans. Kind of test: Antimicrobial activity against azole-resistant Candida albicans isolate CA10 assessed as growth at 2 ug/ml after 48 hrs by microdilution checkerboard technique relative to control. An outline of the steps: as §1
For test [7], the system named is Candida albicans. Kind of test: Antimicrobial activity against azole-resistant Candida albicans isolate CA10 assessed as growth at 1 ug/ml co-treated with 0.125 ug/ml calcineurin signaling inhibitor tacrolimus after 48 hrs by microdilution checkboard technique relative to control. Also noted: scale not given: the % may be the effect or the level left. In a few lines: as §1

In test [8] the test system is Candida albicans. As to the kind of experiment: Antimicrobial activity against azole-resistant Candida albicans isolate CA10 assessed as growth at 0.008 ug/ml after 48 hrs by microdilution checkerboard technique relative to control. An outline of the steps:
as §1

In test [9] the test system is Candida albicans. Kind of test: Antimicrobial activity against azole-resistant Candida albicans isolate CA10 assessed as growth at 0.125 ug/ml co-treated with 0.016 ug/ml calcineurin signaling inhibitor tacrolimus after 48 hrs by microdilution checkboard technique relative to control. Also noted: scale not given: the % may be the effect or the level left. In a few lines:
as §1

The subject of test [10] is Candida albicans. Kind of test: Antimicrobial activity against azole-resistant Candida albicans isolate CA10 assessed as growth at 128 ug/ml cotreated with 0.016 ug/ml calcineurin signaling inhibitor tacrolimus after 48 hrs by microdilution checkerboard technique relative to control. Also noted: scale not given: the % may be the effect or the level left. In a few lines:
as §1

Test [11] relates to Candida albicans. As to the kind of experiment: Antimicrobial activity against azole-resistant Candida albicans isolate CA10 co-treated with calcineurin signaling inhibitor tacrolimus after 48 hrs by microdilution checkerboard technique. The following applies: isolate CA10, 48 h. In a few lines:
as §2

Test [12] concerns Candida albicans. As to the kind of experiment: Antimicrobial activity against azole-resistant Candida albicans isolate CA10 assessed as growth at 4 ug/ml cotreated with 0.008 ug/ml calcineurin signaling inhibitor tacrolimus after 48 hrs by microdilution checkerboard technique relative to control. Also noted: scale not given: the % may be the effect or the level left. In a few lines: (§3)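 CA10 in RPMI 1640 with 2% dextrose and 0.165 M MOPS, pH 7.0. Checkerboard used twofold dilutions, with azole alone in row H and the drug-free growth control in well H1. Final inoculum was 2.5 × 10^3 CFU/ml, incubated 35°C for 48 h, with OD read at 492 nm. Growth % = background-subtracted well OD / drug-free well OD. Run in triplicate on different days.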

Test [13] relates to Candida albicans. Kind of test: Antimicrobial activity against azole-susceptible Candida albicans isolate CA129 after 48 hrs by broth microdilution method. The following applies: isolate CA129, 48 h. In a few lines: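 CLSI M27-A2 broth microdilution was run in RPMI 1640 (pH 7.0, 2% dextrose, 0.165 M MOPS). Inoculum was 2.5 × 10^3 CFU/ml, incubated 35°C for 48 h without shaking. Plates were read visually (0–5 scale) and at OD 492 nm. MIC80 = lowest concentration giving an 80% absorbance decrease vs drug-free control. Triplicate.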

In test [14] the test system is Candida albicans. Kind of test: Antimicrobial activity against azole-resistant Candida albicans isolate CA10 assessed as growth at 0.125 ug/ml cotreated with 0.008 ug/ml calcineurin signaling inhibitor tacrolimus after 48 hrs by microdilution checkerboard technique relative to control. The arrangement: scale not given: the % may be the effect or the level left. In a few lines: as §1

The subject of test [15] is Candida albicans. Kind of test: Antimicrobial activity against azole-resistant Candida albicans isolate CA10 assessed as growth at 8 ug/ml cotreated with 0.002 ug/ml calcineurin signaling inhibitor Tacrolimus after 48 hrs by microdilution checkboard technique relative to control. Also noted: scale not given: the % may be the effect or the level left. In a few lines:
as §3

Test [16] concerns Candida albicans. Kind of test: Antimicrobial activity against azole-resistant Candida albicans isolate CA10 assessed as log reduction in colony count at 10 ug/ml co-treated with calcineurin signaling inhibitor tacrolimus after 48 hrs by XTT assay. An outline of the steps: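 Same time-kill setup (10^5 CFU/ml start, azole ± 0.016 μg/ml FK506, 35°C). At each time point, aliquots were mixed 1:1 with XTT (0.5 g/liter in Ringer's lactate) plus 10 μM menadione final. Incubation was in the dark for up to 2 h at 35°C, then formazan was read at 492 nm. OD was converted to CFU via a standard curve (Y = 4.2610x + 4.2087). Triplicate.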
Background: Tetrazolium assays rely on reduction of a dye to a coloured formazan, in cell work by metabolically active cells.

Test [17] concerns Candida albicans. Kind of test: Antimicrobial activity against azole-resistant Candida albicans isolate CA10 assessed as growth at 32 ug/ml co-treated with 0.031 ug/ml calcineurin signaling inhibitor tacrolimus after 48 hrs by microdilution checkboard technique relative to control. Also noted: scale not given: the % may be the effect or the level left. An outline of the steps: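 Checkerboard microdilution in RPMI 1640 (pH 7.0, 2% dextrose, 0.165 M MOPS). Azole dilutions run along columns and FK506 along rows, at 4× final concentration. Final inoculum 2.5 × 10^3 CFU/ml from Sabouraud-subcultured cells. Incubated 35°C for 48 h; OD read at 492 nm. Background from microorganism-free plates subtracted. Growth % = well OD / drug-free well OD. Triplicate on different days, values averaged.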

For test [18], the system named is Candida albicans. Kind of test: Antimicrobial activity against azole-resistant Candida albicans isolate CA10 assessed as growth at 8 ug/ml cotreated with 0.016 ug/ml calcineurin signaling inhibitor Tacrolimus after 48 hrs by microdilution checkboard technique relative to control. The arrangement: scale not given: the % may be the effect or the level left. An outline of the steps: as §3

Test [19] deals with Candida albicans. Kind of test: Antimicrobial activity against azole-resistant Candida albicans isolate CA10 assessed as growth at 4 ug/ml cotreated with 0.002 ug/ml calcineurin signaling inhibitor tacrolimus after 48 hrs by microdilution checkerboard technique relative to control. The arrangement: scale not given: the % may be the effect or the level left. In a few lines: as §3

In test [20] the test system is Candida albicans. Kind of test: Antimicrobial activity against azole-resistant Candida albicans isolate CA10 assessed as growth at 4 ug/ml cotreated with 0.125 ug/ml calcineurin signaling inhibitor Tacrolimus after 48 hrs by microdilution checkboard technique relative to control. The arrangement: scale not given: the % may be the effect or the level left. An outline of the steps:
as §3

The test system of test [21] is Candida albicans. As to the kind of experiment: Antimicrobial activity against azole-resistant Candida albicans isolate CA10 assessed as growth at 0.125 ug/ml after 48 hrs by microdilution checkerboard technique relative to control. In a few lines:
as §1

Values after ≈ are worked out from the molar mass of the structure shown.

For `OC(Cn1cncn1)(Cn1cncn1)c1ccc(F)cc1F` [FLUCONAZOLE], the Activity in the test with Candida albicans [1] amounted to 67%; with Candida albicans [2] it was 50%; with Candida albicans [3], 56%; with Candida albicans [5], 13%; in the test on Candida albicans [6] it was 54%; in the test on Candida albicans [7], 3%. Besides, the Activity in the test with Candida albicans [8] was 96%; with Candida albicans [9] it was 38%; in the test with Candida albicans [10], 18%; with Candida albicans [12], 30%; in the test on Candida albicans [14], 60%; in the test with Candida albicans [15], 38%. Besides, the Activity is 2.37 in the test with Candida albicans [16]; 16% in the test with Candida albicans [17]; 19% in the test with Candida albicans [18]; 44% in the test with Candida albicans [19]; 5% in the test on Candida albicans [20]; 75% with Candida albicans [21]. Further, the MIC in the test with Candida albicans [4] turned out to be 2 mg/L; with Candida albicans [11] it was 0.25 mg/L; against Candida albicans [13], 0.5 mg/L (≈ 1.63 µM).

For orientation: MIC means the lowest concentration that inhibits growth of the organism.
